Results published in ChEMBL document CHEMBL1135577, “Synthesis and biological evaluation of structurally highly modified analogues of the antimitotic natural product curacin A” (J Med Chem, 2002).

Each compound was assayed on A2780 (assay: Compound was tested for Tubulin polymerization inhibition by using human ovarian carcinoma cell lines.). Details: not given.
Format: functional
Method in brief: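 Tubulin (10 μM final, 1 mg/mL) was preincubated with agent in DMSO (4% v/v final) and 0.8 M monosodium glutamate for 15 min at 30 °C, then cooled to 0 °C and GTP (0.4 mM final) added. Turbidity at 350 nm was followed for 20 min at 30 °C. […] Values are averages of two determinations.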

Compound | TPI [%]
COc1cc(COCCC/C=C/C=C(\C)CCC(O)c2cccs2)cc(OC)c1OC (stereo unspecified) | 7
C=CC[C@@H](CC[C@@]1(C)C[C@@H]1[C@H]1C[C@@H]1CC/C=C\[C@@H]1CSC([C@@H]2C[C@@H]2C)=N1)OC | 0
COc1cc(/C=N\OC/C=C/C=C(\C)CCC(O)c2cccs2)cc(OC)c1OC (stereo unspecified) | 100
COc1cc(/C=N\OC[C@H]2C[C@@H]2C2C[C@]2(C)CCC(O)c2cccs2)cc(OC)c1OC (stereo partly specified) | 26
C=CC[C@@H](CC[C@@]1(C)C[C@@H]1[C@H]1C[C@@H]1CC/C=C\[C@@H]1COC([C@@H]2C[C@@H]2C)=N1)OC | 59

Each compound was assayed on 2008 (assay: Compound was tested for 50% growth inhibitory concentration by using human ovarian carcinoma cell lines (2008)). Details: not given.
Format: functional
Method in brief: (§1)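 Cultured human tumor cells were seeded at 500-2000 cells/well, allowed to attach for 48 h, then exposed continuously for 48 h to DMSO vehicle or agent at five concentrations (e.g., 50-0.08 μM, 10-0.016 μM or 1-0.0016 μM series), each in quadruplicate. A time-zero plate was included. Cell number was read by MTS/phenazine methanesulfonate at A490-A630. Values are means (N = 4 over 10 concentrations) ± SD.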

Compound | GI50 [µM]
COc1cc(COCCC/C=C/C=C(\C)CCC(O)c2cccs2)cc(OC)c1OC (stereo unspecified) | 15
C=CC[C@@H](CC[C@@]1(C)C[C@@H]1[C@H]1C[C@@H]1CC/C=C\[C@@H]1CSC([C@@H]2C[C@@H]2C)=N1)OC | > 50
COc1cc(/C=N\OC/C=C/C=C(\C)CCC(O)c2cccs2)cc(OC)c1OC (stereo unspecified) | 0.24
COc1cc(/C=N\OC[C@H]2C[C@@H]2C2C[C@]2(C)CCC(O)c2cccs2)cc(OC)c1OC (stereo partly specified) | 9.9
C=CC[C@@H](CC[C@@]1(C)C[C@@H]1[C@H]1C[C@@H]1CC/C=C\[C@@H]1COC([C@@H]2C[C@@H]2C)=N1)OC | 18

These compounds were tested on A2780 (assay: Percent of Tubulin polymerization inhibition by using human ovarian cancer cell lines at a concentration of 5 uM). Details: not given.
Format: functional
Method in brief: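 Purified tubulin (10 μM final, 1 mg/mL) was preincubated 15 min at 30 °C with agent in DMSO (4% v/v final) and 0.8 M monosodium glutamate. Samples were chilled to 0 °C, and GTP was added (0.4 mM final). Turbidity at 350 nm was followed for 20 min after a rapid rise to 30 °C. Inhibition was scaled between vehicle without GTP (100%) and GTP plus vehicle (0%). Values are averages of two determinations.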

Compound | TPI [%]
C=CC[C@@H](CC/C(C)=C/C=C/CC/C=C\[C@@H]1CSC([C@@H]2C[C@@H]2C)=N1)OC [CURACIN A] | 98

These compounds were tested against Tubulin (Bos taurus) (assay: Inhibition of tubulin polymerization of purified bovine brain tubulin). Details: not given.

Compound | IC50 [µM]
C=CC[C@@H](CC/C(C)=C/C=C/CC/C=C\[C@H](CSC(=O)[C@@H]1C[C@@H]1C)NC(C)=O)OC | 1.5
CCCCCCCc1cccc(CC/C=C\[C@@H]2CSC([C@@H]3C[C@@H]3C)=N2)c1 | > 50
C=CC[C@@H](CC/C(C)=C/C=C/CC/C=C\c1csc([C@@H]2C[C@@H]2C)n1)OC | 0.74
C=CC[C@@H](CC/C(C)=C/C=C/CC/C=C\[C@@H]1CSC([C@@H]2C[C@@H]2C)=N1)OC [CURACIN A] | 0.72

What follows are compounds tested on MDA-MB-231 (assay: Compound was tested for 50% Growth Inhibitory concentration by using MDA - MB231 human breast carcinoma cell lines.). Details: not given.
Format: functional
Method in brief: (§2)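 Cells (500–2000/well) attached and grew for 48 h, then received DMSO vehicle or agent at five-point 5-fold dilutions (from 50, 10 or 1 μM top) for 48 h, continuous exposure. A time-zero plate was included, and each concentration was run in quadruplicate. Cell number was read by MTS/phenazine methanesulfonate, A490 minus A630. Values are means (N = 4 over 10 concentrations) ± SD.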

Compound | GI50 [µM]
C=CC[C@@H](CC/C(C)=C/C=C/CC/C=C\[C@@H]1CSC([C@@H]2C[C@@H]2C)=N1)OC [CURACIN A] | 0.096

These compounds were tested on A2780 (assay: Tested for colchicine binding inhibition, using human ovarian cancer cell lines (at 5 uM )). Details: not given.
Format: functional
Method in brief: (§3)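 [3H]colchicine (5 μM) was incubated with 1 μM tubulin and agent (1-250 μM) or DMSO vehicle (5% v/v) at 30 °C for 15 min or 37 °C for 10 min, in 1 M monosodium glutamate, 0.1 M glucose-1-phosphate, 1 mM MgCl2, 1 mM GTP and 0.5 mg/mL BSA. Samples were filtered through DEAE-cellulose and counted by scintillation. Values are means (N = 9 over four concentrations) ± SD.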

Compound | inhibition at 5 µM [%]
C=CC[C@@H](CC/C(C)=C/C=C/CC/C=C\[C@H](CSC(=O)[C@@H]1C[C@@H]1C)NC(C)=O)OC | 9
C=CC[C@@H](CC/C(C)=C/C=C/CC/C=C\c1csc([C@@H]2C[C@@H]2C)n1)OC | 74

These compounds were tested on A2780 (assay: Compound tested for colchicine Binding Inhibition by using human ovarian cancer cell line (at 5 uM )). Details: not given.
Format: functional
Method in brief: (§4)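 [3H]-colchicine (5 μM, 2.3 TBq/mmol) and test agent (1–250 μM) or DMSO vehicle (5% v/v) were incubated with 1 μM purified tubulin at 30 °C for 15 min. The medium held 1 M monosodium glutamate, 0.1 M glucose-1-phosphate, 1 mM MgCl2, 1 mM GTP and 0.5 mg/mL BSA. Samples were filtered through DEAE-cellulose stacks, and […] was counted by scintillation. Values are means (N = 9 over four concentrations) ± SD.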

Compound | inhibition at 5 µM [%]
C=CC[C@@H](CC/C(C)=C/C=C/CC/C=C\[C@@H]1CSC([C@@H]2C[C@@H]2C)=N1)OC [CURACIN A] | 94

The compounds below were run on PC-3 (assay: Compound was tested for 50% growth inhibitory concentration by using human prostate carcinoma cell lines (PC -3)). Details: not given.
Format: functional
Method in brief: as §1

Compound | GI50 [µM]
COc1cc(COCCC/C=C/C=C(\C)CCC(O)c2cccs2)cc(OC)c1OC (stereo unspecified) | 18
COc1cc(/C=N\OC/C=C/C=C(\C)CCC(O)c2cccs2)cc(OC)c1OC (stereo unspecified) | 0.25
C=CC[C@@H](CC[C@@]1(C)C[C@@H]1[C@H]1C[C@@H]1CC/C=C\[C@@H]1COC([C@@H]2C[C@@H]2C)=N1)OC | 49

Continued, values first:

GI50 [µM] | Compound
> 50 | C=CC[C@@H](CC[C@@]1(C)C[C@@H]1[C@H]1C[C@@H]1CC/C=C\[C@@H]1CSC([C@@H]2C[C@@H]2C)=N1)OC
1.2 | COc1cc(/C=N\OC[C@H]2C[C@@H]2C2C[C@]2(C)CCC(O)c2cccs2)cc(OC)c1OC (stereo partly specified)

What follows are compounds tested against Tubulin (Bos taurus) (assay: Ability to inhibit the GTP/glutamate-induced polymerization of tubulin). Details: not given.

IC50 [µM] | Compound
0.17 | COc1cc(/C=N\OC/C=C/C=C(\C)CCC(O)c2cccs2)cc(OC)c1OC (stereo unspecified)

What follows are compounds tested on MDA-MB-231 (assay: Compound was tested for 50% Growth Inhibitory concentration by using MDA-MB-231 cell lines.). Details: Homo sapiens.
Format: functional
Method in brief: as §1

Compound | GI50 [µM]
COc1cc(COCCC/C=C/C=C(\C)CCC(O)c2cccs2)cc(OC)c1OC (stereo unspecified) | > 50
COc1cc(/C=N\OC/C=C/C=C(\C)CCC(O)c2cccs2)cc(OC)c1OC (stereo unspecified) | 0.12
C=CC[C@@H](CC[C@@]1(C)C[C@@H]1[C@H]1C[C@@H]1CC/C=C\[C@@H]1COC([C@@H]2C[C@@H]2C)=N1)OC | 18

Further lines, results first:

GI50 [µM] | Compound
> 50 | C=CC[C@@H](CC[C@@]1(C)C[C@@H]1[C@H]1C[C@@H]1CC/C=C\[C@@H]1CSC([C@@H]2C[C@@H]2C)=N1)OC
0.98 | COc1cc(/C=N\OC[C@H]2C[C@@H]2C2C[C@]2(C)CCC(O)c2cccs2)cc(OC)c1OC (stereo partly specified)

Each compound was assayed on MCF7 (assay: Compound was tested for 50% Growth Inhibitory concentration against MCF-7 cell lines.). Details: Homo sapiens.
Format: functional
Method in brief: as §2

Compound | GI50 [µM]
C=CC[C@@H](CC/C(C)=C/C=C/CC/C=C\[C@@H]1CSC([C@@H]2C[C@@H]2C)=N1)OC [CURACIN A] | 0.04

What follows are compounds tested on A2780 (assay: Compound was tested for colchicine Binding Inhibition by using human ovarian carcinoma cell line (at 5 uM )). Details: not given.
Format: functional
Method in brief: as §3

Compound | inhibition at 5 µM [%]
C=CC[C@@H](CC[C@@]1(C)C[C@@H]1[C@H]1C[C@@H]1CC/C=C\[C@@H]1CSC([C@@H]2C[C@@H]2C)=N1)OC | < 10
COc1cc(/C=N\OC/C=C/C=C(\C)CCC(O)c2cccs2)cc(OC)c1OC (stereo unspecified) | 48
COc1cc(/C=N\OC[C@H]2C[C@@H]2C2C[C@]2(C)CCC(O)c2cccs2)cc(OC)c1OC (stereo partly specified) | < 10

What follows are compounds tested on A2780 (assay: Compound was tested for colchicine binding inhibition by using human ovarian carcinoma cell line (at 5 uM )). Details: not given.
Format: functional
Method in brief: as §3

Compound | inhibition at 5 µM [%]
C=CC[C@@H](CC[C@@]1(C)C[C@@H]1[C@H]1C[C@@H]1CC/C=C\[C@@H]1COC([C@@H]2C[C@@H]2C)=N1)OC | < 10

These compounds were tested on PC-3 (assay: 50% Growth inhibitory concentration by using PC -3 human prostate carcinoma cell lines (48h continuous exposure)). Details: PC-3, 48 h.
Format: functional
Method in brief: as §1

Compound | GI50 [µM]
C=CC[C@@H](CC/C(C)=C/C=C/CC/C=C\[C@@H]1CSC([C@@H]2C[C@@H]2C)=N1)OC [CURACIN A] | 0.05

The compounds below were run on A2780 (assay: Colchicine Binding Inhibition ( CBI ) by using human ovarian cancer cell lines at 5 uM, (values are mean of 9 over 4 concentrations +/- SD)). Details: not given.
Format: functional
Method in brief: as §4

Compound | inhibition at 5 µM [%]
C=CC[C@@H](CC/C(C)=C/C=C/CC/C=C\[C@@H]1CSC([C@@H]2C[C@@H]2C)=N1)OC [CURACIN A] | 78

What follows are compounds tested on 2008 (assay: 50% Growth inhibitory concentration( GI 50 ) by using 2008 human ovarian carcinoma cell lines.). Details: not given.
Format: functional
Method in brief: as §1

Compound | GI50 [µM]
C=CC[C@@H](CC/C(C)=C/C=C/CC/C=C\[C@@H]1CSC([C@@H]2C[C@@H]2C)=N1)OC [CURACIN A] | 0.035

The compounds below were run on MCF7 (assay: Tested for 50% growth inhibitory concentration by using MCF-7 cell lines.). Details: Homo sapiens.
Format: functional
Method in brief: as §1

Compound | GI50 [µM]
C=CC[C@@H](CC/C(C)=C/C=C/CC/C=C\[C@H](CSC(=O)[C@@H]1C[C@@H]1C)NC(C)=O)OC | 4.2
C=CC[C@@H](CC/C(C)=C/C=C/CC/C=C\c1csc([C@@H]2C[C@@H]2C)n1)OC | 0.3

Each compound was assayed on A2780 (assay: Compound tested for colchicine Binding Inhibition by using human ovarian carcinoma cell line (at 5 uM )). Details: not given.
Format: functional
Method in brief: as §3

Compound | inhibition at 5 µM [%]
COc1cc(COCCC/C=C/C=C(\C)CCC(O)c2cccs2)cc(OC)c1OC (stereo unspecified) | < 10
